According to ChEMBL document CHEMBL4732107, “Synthesis and anticancer activity evaluation of naphthalene-substituted triazole spirodienones” (Eur J Med Chem, 2021):
Calls of active or inactive are those of the source. No cut-off for these calls is given here.

Experiments:
4T1 = assay: Antitumor activity against mouse 4T1 cells implanted in mouse assessed as reduction in tumor weight at 1 to 2 mg/kg, ip administered daily for 12 days; type: functional, organism-based; settings: dose 1-2 mg/kg, time 12.0 day
Method in brief: (§1)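 Mice bearing orthotopic 4T1 tumors were randomized into 4 groups (n = 6) once tumors reached about 100 mm2. Groups received vehicle, test compound at 1 or 2 mg/kg, or doxorubicin at 1 mg/kg, given i.p. every day. Body weight and tumor volume were recorded daily. Tumors were excised and weighed at the end, and inhibition was calculated against the saline control.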

[1] = Toxicity in mouse implanted with mouse 4T1 cells assessed as change in body weight at 1 to 2 mg/kg, ip administered daily for 12 days measured daily during compound dosing; type: organism-based; settings: in vivo, 288 h, dose 1-2 mg/kg, time 12 day; method in brief: as §1
[2] = Acute toxicity in Kunming mouse assessed as clinical change in eyes at 40 mg/kg, ip administered as single dose; type: organism-based; settings: in vivo
Method in brief: (§2)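 Kunming mice in four groups (n = 8, half male, half female) got one intraperitoneal dose of 10, 20 or 40 mg/kg, or vehicle. Body weights were recorded daily after dosing. Eyes, skin and fur were checked for clinical signs. Mortality was recorded. Mice were dissected to look for ascites and to assess liver volume.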

[3] = Toxicity in mouse implanted with mouse 4T1 cells assessed as increase in spleen size at 2 mg/kg, ip administered daily for 12 days measured post last dose; type: organism-based; settings: in vivo, 288 h, time 12 day
Method in brief: (§3)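 Orthotopic 4T1-bearing mice (n = 6 per group) were dosed i.p. daily with vehicle, compound at 1 or 2 mg/kg, or doxorubicin at 1 mg/kg. At the end of treatment, tumors and major organs (liver, spleen) were harvested and photographed. Sections were H&E stained and examined by microscope.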

MDA-MB-231 = assay: Induction of apoptosis in human MDA-MB-231 cells assessed as viable cells at 1 uM measured after 24 hrs by annexin V-FITC/propidium iodide staining based flow cytometry (reference value: 90.9%); type: functional; settings: read-out: Activity
A549 = assay: Antiproliferative activity against human A549 cells assessed as reduction in cell viability measured after 5 days by beckman coulter counting method; type: functional, cell-based; settings: A549, 120 h
Method in brief: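 Cells kept in DMEM with 10% FBS, 4 mM glutamine, 1 mM sodium pyruvate, penicillin/streptomycin and amphotericin, at 37 °C in 5% CO2. Seeded at 20,000 per well, then exposed to 5 concentrations for 5 days, with DMSO as vehicle. Viable cells counted on a cell viability analyzer. Viability expressed as treated/vehicle count, and IC50 taken from dose-response curves.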

[4] = Toxicity in mouse implanted with mouse 4T1 cells assessed as increase in liver size at 2 mg/kg, ip administered daily for 12 days measured post last dose; type: organism-based; settings: in vivo, 288 h, time 12 day; method in brief: as §3
[5] = Acute toxicity in Kunming mouse assessed as decrease in liver volume at 40 mg/kg, ip administered as single dose; type: organism-based; settings: in vivo; method in brief: as §2

O=C1C=CC2(C=C1)OCC(=O)N2c1nc(-c2cccc3ccccc23)nn1-c1ccccc1
Activity (4T1): Active
Activity [1]: Non-Toxic
Activity [2]: Non-Toxic
Activity [3]: Toxic
viability at 1 µM (MDA-MB-231): 35.7%
IC50 (A549): 80 nM
Activity [4]: Toxic
Activity [5]: Toxic
